Test results published in ChEMBL document CHEMBL1143313, “Synthesis of novel 4,6-di(substituted)amino-1,2-dihydro-1,3,5-triazine derivatives as topical antiseptic agents” (2009).

How the values were obtained:
Type in all cases: functional
Escherichia coli [1] = test: Bactericidal activity against Escherichia coli NIHJ JC-2 preincubated for 1 min before addition of growth medium measured after 40 to 48 hrs
Escherichia coli [2] = test: Bactericidal activity against Escherichia coli NIHJ JC-2 preincubated for 3 mins before addition of growth medium measured after 40 to 48 hrs
Escherichia coli [3] = test: Bactericidal activity against Escherichia coli NIHJ JC-2 preincubated for 5 mins before addition of growth medium measured after 40 to 48 hrs
Pseudomonas aeruginosa [4] = test: Bactericidal activity against Pseudomonas aeruginosa PAO1 preincubated for 1 min before addition of growth medium measured after 40 to 48 hrs
Pseudomonas aeruginosa [5] = test: Bactericidal activity against Pseudomonas aeruginosa PAO1 preincubated for 3 mins before addition of growth medium measured after 40 to 48 hrs
Pseudomonas aeruginosa [6] = test: Bactericidal activity against Pseudomonas aeruginosa PAO1 preincubated for 5 mins before addition of growth medium measured after 40 to 48 hrs
Staphylococcus aureus [7] = test: Bactericidal activity against methicillin-resistant Staphylococcus aureus 97-53 preincubated for 1 min before addition of growth medium measured after 40 to 48 hrs
How it was run: (§1)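 Read-out is the minimal bactericidal concentration (MBC), taken after 1, 3 and 5 min contact of compound with the test organism.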

Staphylococcus aureus [8] = test: Bactericidal activity against methicillin-resistant Staphylococcus aureus 97-53 preincubated for 3 mins before addition of growth medium measured after 40 to 48 hrs; how it was run: as §1
Staphylococcus aureus [9] = test: Bactericidal activity against methicillin-resistant Staphylococcus aureus 97-53 preincubated for 5 mins before addition of growth medium measured after 40 to 48 hrs; how it was run: as §1
Staphylococcus aureus [10] = test: Bactericidal activity against methicillin-resistant Staphylococcus aureus KM 97-108 preincubated for 1 min before addition of growth medium measured after 40 to 48 hrs; how it was run: as §1
Staphylococcus aureus [11] = test: Bactericidal activity against methicillin-resistant Staphylococcus aureus KM 97-108 preincubated for 3 mins before addition of growth medium measured after 40 to 48 hrs; how it was run: as §1
Staphylococcus aureus [12] = test: Bactericidal activity against methicillin-resistant Staphylococcus aureus KM 97-108 preincubated for 5 mins before addition of growth medium measured after 40 to 48 hrs; how it was run: as §1
Enterococcus [13] = test: Bactericidal activity against vancomycin-resistant Enterococcus 49 preincubated for 1 min before addition of growth medium measured after 40 to 48 hrs; how it was run: as §1
Enterococcus [14] = test: Bactericidal activity against vancomycin-resistant Enterococcus 49 preincubated for 3 mins before addition of growth medium measured after 40 to 48 hrs; how it was run: as §1
Enterococcus [15] = test: Bactericidal activity against vancomycin-resistant Enterococcus 49 preincubated for 5 mins before addition of growth medium measured after 40 to 48 hrs; how it was run: as §1
Pseudomonas aeruginosa [16] = test: Bactericidal activity against Pseudomonas aeruginosa 12 preincubated for 1 min before addition of growth medium measured after 40 to 48 hrs
Pseudomonas aeruginosa [17] = test: Bactericidal activity against Pseudomonas aeruginosa 12 preincubated for 3 mins before addition of growth medium measured after 40 to 48 hrs
Pseudomonas aeruginosa [18] = test: Bactericidal activity against Pseudomonas aeruginosa 12 preincubated for 5 mins before addition of growth medium measured after 40 to 48 hrs
Staphylococcus aureus [19] = test: Antibacterial activity against Staphylococcus aureus 209PJC after 24 hrs
How it was run: (§2)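 Value is the minimal inhibitory concentration (MIC) against the test organism, read after 24 h of incubation.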

Staphylococcus aureus [20] = test: Antibacterial activity against methicillin-resistant Staphylococcus aureus 97-115 after 24 hrs
How it was run: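 Read-out is the minimal inhibitory concentration (MIC), taken after 24 h incubation with the test organism.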

Escherichia coli [21] = test: Antibacterial activity against Escherichia coli NIHJ JC-2 after 24 hrs; how it was run: as §2
Pseudomonas aeruginosa [22] = test: Antibacterial activity against Pseudomonas aeruginosa PAO1; how it was run: as §2
Staphylococcus aureus [23] = test: Bactericidal activity against Staphylococcus aureus 209PJC preincubated for 1 min before addition of growth medium measured after 40 to 48 hrs
Staphylococcus aureus [24] = test: Bactericidal activity against Staphylococcus aureus 209PJC preincubated for 3 mins before addition of growth medium measured after 40 to 48 hrs
Staphylococcus aureus [25] = test: Bactericidal activity against Staphylococcus aureus 209PJC preincubated for 5 mins before addition of growth medium measured after 40 to 48 hrs
Staphylococcus aureus [26] = test: Bactericidal activity against methicillin-resistant Staphylococcus aureus 97-115 preincubated for 1 min before addition of growth medium measured after 40 to 48 hrs; how it was run: as §1
Staphylococcus aureus [27] = test: Bactericidal activity against methicillin-resistant Staphylococcus aureus 97-115 preincubated for 3 mins before addition of growth medium measured after 40 to 48 hrs; how it was run: as §1
Staphylococcus aureus [28] = test: Bactericidal activity against methicillin-resistant Staphylococcus aureus 97-115 preincubated for 5 mins before addition of growth medium measured after 40 to 48 hrs; how it was run: as §1

SMILES | MBC (Escherichia coli [1]) [µg/mL] | MBC (Escherichia coli [2]) [µg/mL] | MBC (Escherichia coli [3]) [µg/mL] | MBC (Pseudomonas aeruginosa [4]) [µg/mL] | MBC (Pseudomonas aeruginosa [5]) [µg/mL] | MBC (Pseudomonas aeruginosa [6]) [µg/mL] | MBC (Staphylococcus aureus [7]) [µg/mL] | MBC (Staphylococcus aureus [8]) [µg/mL] | MBC (Staphylococcus aureus [9]) [µg/mL] | MBC (Staphylococcus aureus [10]) [µg/mL] | MIC (Staphylococcus aureus [19]) [µg/mL] | MIC (Staphylococcus aureus [20]) [µg/mL] | MIC (Escherichia coli [21]) [µg/mL] | MIC (Pseudomonas aeruginosa [22]) [µg/mL] | MBC (Staphylococcus aureus [23]) [µg/mL] | MBC (Staphylococcus aureus [24]) [µg/mL] | MBC (Staphylococcus aureus [25]) [µg/mL] | MBC (Staphylococcus aureus [26]) [µg/mL] | MBC (Staphylococcus aureus [27]) [µg/mL] | MBC (Staphylococcus aureus [28]) [µg/mL] | other results
N=C(NCCCCCCNC(=N)NC(=N)Nc1ccc(Cl)cc1)NC(=N)Nc1ccc(Cl)cc1.O=C(O)[C@H](O)[C@@H](O)[C@H](O)[C@H](O)CO | 62.5 | 31.3 | 15.6 | > 500 | > 500 | > 500 | 500 | 250 | 250 | 500 | 0.2 | 3.1 | 1.6 | 50 | 62.5 | 62.5 | 62.5 | 1000 | 250 | 125 | MBC (Staphylococcus aureus [11]): 500 µg/mL; MBC (Staphylococcus aureus [12]): 500 µg/mL; MBC (Enterococcus [13]): > 1000 µg/mL; MBC (Enterococcus [14]): > 1000 µg/mL; MBC (Enterococcus [15]): > 1000 µg/mL; MBC (Pseudomonas aeruginosa [16]): 125 µg/mL; MBC (Pseudomonas aeruginosa [17]): 31.3 µg/mL; MBC (Pseudomonas aeruginosa [18]): 31.3 µg/mL
CCCCCCCCCCNC1=NC(C)(C)NC(NCCc2ccc(OC)cc2)=N1.Cl | 3.1 | 1.6 | 1.6 | 3.1 | 3.1 | 1.6 |  |  |  |  | 0.4 | 0.8 | 50 | 50 | 50 | 12.5 | 6.3 | 25 | 6.3 | 6.3 | 
CC(=O)O.CCCCCCCCCNC1=NC(C)(C)NC(Nc2ccccc2)=N1 | 12.5 | 6.3 | 3.1 | 6.3 | 3.1 | 3.1 |  |  |  |  | 0.8 | 0.8 | 12.5 | 12.5 | 12.5 | 6.3 | 6.3 | 25 | 25 | 25 | 
CC(=O)O.CCCCCCCCNC1=NC(NCCCCC)=NC(C)(C)N1 | 12.5 | 6.3 | 6.3 | 6.3 | 3.1 | 3.1 |  |  |  |  | 1.6 | 1.6 | 25 | 25 | 3.1 | 3.1 | 3.1 | 6.3 | 3.1 | 3.1 | 
CC(=O)O.CCCCCCCCNC1=NC(C)(C)NC(NCCCC)=N1 | 50 | 25 | 12.5 | 50 | 25 | 12.5 |  |  |  |  | 1.6 | 3.1 | 25 | 50 | 25 | 12.5 | 6.3 | 25 | 12.5 | 12.5 | 
CC(=O)O.CCCCCCCCCCCCNC1=NC(C)(C)NC(NCC)=N1 | 12.5 | 3.1 | 3.1 | 3.1 | 3.1 | 3.1 |  |  |  |  | 0.8 | 1.6 | 12.5 | 50 | 3.1 | 3.1 | 1.6 | 25 | 12.5 | 6.3 | 
CC(=O)O.CCCCCCCCNC1=NC(C)(C)NC(NCc2ccc(C)cc2)=N1 | 12.5 | 6.3 | 6.3 | 12.5 | 6.3 | 3.1 | 50 | 50 | 25 | 50 | 0.4 | 0.4 | 12.5 | 12.5 | 6.3 | 3.1 | 3.1 | 25 | 25 | 12.5 | MBC (Staphylococcus aureus [11]): 50 µg/mL; MBC (Staphylococcus aureus [12]): 25 µg/mL; MBC (Enterococcus [13]): 25 µg/mL; MBC (Enterococcus [14]): 25 µg/mL; MBC (Enterococcus [15]): 12.5 µg/mL; MBC (Pseudomonas aeruginosa [16]): 6.3 µg/mL; MBC (Pseudomonas aeruginosa [17]): 6.3 µg/mL; MBC (Pseudomonas aeruginosa [18]): 3.1 µg/mL
CC(=O)O.CCCCCCCCNC1=NC(C)(C)NC(Nc2ccccc2)=N1 | 12.5 | 6.3 | 6.3 | 25 | 12.5 | 6.3 |  |  |  |  | 1.6 | 1.6 | 25 | 50 | 25 | 6.3 | 6.3 | 25 | 12.5 | 12.5 | 
CC(=O)O.CCCCCCCNC1=NC(C)(C)NC(NCCCCCCC)=N1 | 6.3 | 3.1 | 3.1 | 3.1 | 1.6 | 1.6 |  |  |  |  | 0.8 | 0.8 | 12.5 | 50 | 6.3 | 6.3 | 3.1 | 25 | 25 | 12.5 | 
CC(=O)O.CCCCCCCCNC1=NC(C)(C)NC(NCCCCCC)=N1 | 12.5 | 6.3 | 6.3 | 6.3 | 3.1 | 1.6 | 50 | 25 | 25 | 50 | 0.8 | 0.8 | 12.5 | 50 | 12.5 | 6.3 | 6.3 | 12.5 | 6.3 | 6.3 | MBC (Staphylococcus aureus [11]): 25 µg/mL; MBC (Staphylococcus aureus [12]): 25 µg/mL; MBC (Enterococcus [13]): 25 µg/mL; MBC (Enterococcus [14]): 25 µg/mL; MBC (Enterococcus [15]): 12.5 µg/mL; MBC (Pseudomonas aeruginosa [16]): 3.1 µg/mL; MBC (Pseudomonas aeruginosa [17]): 3.1 µg/mL; MBC (Pseudomonas aeruginosa [18]): 1.6 µg/mL
